Experimental findings from ChEMBL document CHEMBL1671655, “Anidulafungin is fungicidal and exerts a variety of postantifungal effects against Candida albicans, C. glabrata, C. parapsilosis, and C. krusei isolates” (2009) are described below.

In assay [1] the test system is Nakaseomyces glabratus. Briefly: Antifungal activity against Candida glabrata isolate 1 assessed as cell wall damage at MIC by Transmission electron microscopy. It counts as functional, organism-based. The essentials:
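Cells recovered 8 h after a 1-h drug exposure were grown on SDA for 24 h at 35°C. Colonies fixed at 4°C in 0.1 M cacodylate (pH 7.2) with 2% glutaraldehyde and 2% paraformaldehyde, ethanol-dehydrated and embedded in Lowicryl K4M. Thin sections examined by transmission EM.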

For assay [2], the system named is Candida albicans. Kind of assay: Increase in susceptibility to SDS in Candida albicans ATCC 90028 assessed as cell wall damage at MIC after 1 hr relative to control. Format: functional, organism-based. The essentials:
(§1)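 Cells recovered 8 h after a 1-h drug exposure were grown in YPD with 1% glucose to exponential phase and adjusted to OD599 0.1. Undiluted culture and 10-fold serial dilutions were spotted onto YPD plates containing SDS (0.01 to 0.04%), then incubated 72 h at 30°C. Growth compared with unexposed control cells; triplicate.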

Assay [3] has as its system Candida albicans. Kind of assay: Fungicidal activity against Candida albicans isolate S assessed as log reduction in bacterial count at 4 times MIC after drug exposure for 1 hr followed by washout measured after 48 hrs in the absence of drug by PAFE study. Format: functional. The essentials:
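Starting inoculum ~1 x 10^5 to 5 x 10^5 CFU/ml in MOPS-buffered RPMI 1640 (pH 7.0) with drug at multiples of the CLSI M27-A3 MIC. After 1 h at 35°C, cells washed and centrifuged three times at 1,400 x g for 10 min, then resuspended in warm drug-free RPMI. Shaken at 35°C and plated on SDA at 0–48 h; CFU counted after 48 h. Run twice per isolate; means.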

Assay [4] deals with Candida parapsilosis. Briefly: Inhibition of Candida parapsilosis isolate A adherence to human buccal epithelial cells at 4 times MIC after 1 hr by adherence assay relative to control. Format: functional, Epithelial cell. The essentials: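 Candida collected 8 h after a 1-h 4x MIC pulse and washout were grown on SDA for 24 h at 35°C. Buccal epithelial cells were pooled from three donors and washed in PBS. Cells (1 x 10^5/ml) were mixed 1:1 by volume with Candida (1 x 10^6/ml) and shaken 1 h at 37°C. Mixtures were filtered, washed, and Gram-stained, and Candida were counted per 100 epithelial cells. Run in duplicate on ≥2 occasions; Student's t test against unexposed controls.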

Assay [5] deals with Pichia kudriavzevii. Briefly: Antifungal activity against Candida krusei isolate ATCC 6258 by CLSI M27-A3 broth microdilution method. It counts as functional. The essentials:
(§2)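 CLSI M27-A3 broth microdilution in RPMI 1640 buffered to pH 7.0 with MOPS. Starting inoculum 0.5 x 10^3 to 2.5 x 10^3 cells/ml, incubated at 35°C. MIC read as the lowest concentration giving >50% growth reduction versus control. Each isolate tested on at least three occasions.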

Assay [6] has as its system Nakaseomyces glabratus. Briefly: Increase in susceptibility to SDS in Candida glabrata isolate 1 assessed as cell wall damage at 4 times MIC after 1 hr relative to control. Format: functional, organism-based. The essentials:
as §1

Assay [7] has as its system Candida albicans. Kind of assay: Antifungal activity against Candida albicans isolate S by CLSI M27-A3 broth microdilution method. Format: functional. The essentials:
as §2

Converted amounts (≈) assume the structure as drawn. The source made the active and inactive calls. No cut-off for these calls is given here. Starred links: 1 amine or outer side, 2 acyl side, 3 side chain; linkers in the order of their positions; H or OH if unused. Positions of bridges follow the written chain, without caps; N, C: chain ends. Non-standard residues stand in square brackets, D forms with d. Residues, ends and D or L forms follow the SMILES beside them. *: point of attachment. pTerphenylCO(4''-OnC5H11) = CCCCCOc1ccc(-c2ccc(-c3ccc(C(=O)*)cc3)cc2)cc1; Orn(4R-OH,5R-OH) = O=C([C@H](C[C@@H](O)[C@@H](O)N[*:3])N[*:1])[*:2]; hTyr(3S-OH,4S-OH) = N[C@H](C(=O)O)[C@H](O)[C@@H](O)c1ccc(O)cc1; Pro(3S-OH,4S-Me) = C[C@H]1CN[C@H](C(=O)O)[C@H]1O; Hyp = O=C(O)[C@@H]1C[C@@H](O)CN1

Regarding `CCCCCOc1ccc(-c2ccc(-c3ccc(C(=O)N[C@H]4C[C@@H](O)[C@@H](O)NC(=O)[C@@H]5[C@@H](O)[C@@H](C)CN5C(=O)[C@H]([C@@H](C)O)NC(=O)[C@H]([C@H](O)[C@@H](O)c5ccc(O)cc5)NC(=O)[C@@H]5C[C@@H](O)CN5C(=O)[C@H]([C@@H](C)O)NC4=O)cc3)cc2)cc1` [ANIDULAFUNGIN] ({pTerphenylCO(4''-OnC5H11)}-[Orn(4R-OH,5R-OH)]T[Hyp][hTyr(3S-OH,4S-OH)]T[Pro(3S-OH,4S-Me)]; lactam 1-C), the result in assay [1], in assay [2] and in assay [6] was Active. In addition, the log reduction in assay [3] amounted to 2.09 log CFU/ml. For the same molecule, the “inhibition (INH)” value in assay [4] was determined as 69%. In addition, the MIC in assay [5] worked out at 0.06 µg/mL (≈ 0.0526 µM); in assay [7] it was 0.008 µg/mL (≈ 0.00702 µM).
